According to ChEMBL document CHEMBL1125621, “Muscarinic receptor binding and activation of second messengers by substituted N-methyl-N-[4-(1-azacycloalkyl)-2-butynyl]acetamides” (1991):
Calls of active or inactive are those of the source.

Assays:
[1] = target: T1, Muscarinic acetylcholine receptor (Rattus norvegicus) (UniProt P08482+P08483+P08485+P08911+P10980); assay: Displacement of [3H]N-methylscopolamine ([3H]NMS) binding at muscarinic acetylcholine receptor in rat cerebral cortical membranes; assay type: cell membranes; parameters: concentration or dose not given beside the values; conditions: Membrane
Procedure, shortened: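 Rat (Sprague-Dawley, either sex, 200 g) forebrain membranes, homogenized and washed in 50 mM sodium phosphate pH 7.4. 200-300 μg membrane incubated with 0.5 nM [3H]NMS plus compound (single concentration, 100 μM) in phosphate-buffered saline, 60 min at 37 °C. Filtered on glass fiber, scintillation counted. Nonspecific binding defined with 1 μM atropine. Triplicate. Reported as percent displacement.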

A9 [2] = assay: Increase in phosphoinositide (PI) metabolism in A9L-m1 cells at 100 uM.; assay type: functional, Mus musculus
[3] = target: Muscarinic acetylcholine receptor M3 (Mus musculus) (UniProt Q9ERZ3); assay: Increase in phosphoinositide (PI) metabolism in A9L-cholinergic receptor, muscarinic 3 expressing cells was measured at 100 uMolar; assay type: functional; conditions: 100 uM
Procedure, shortened: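 A9L fibroblasts transfected with m3 receptor, grown in DMEM with 10% newborn calf serum. Labeled overnight with [3H]myo-inositol, preincubated 5 min at 37 °C in 10 mM LiCl DMEM-Hepes. Compound at 100 μM final, 30 min at 37 °C. Labeled inositol phosphates extracted by ion exchange. Result expressed as percent of the oxotremorine-M response, duplicate determinations.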

[4] = target: T1, Muscarinic acetylcholine receptor (Rattus norvegicus); assay: Evaluated for displacement of [3H]oxotremorine-M binding ([3H]OXO-M) at muscarinic acetylcholine receptor in rat forebrain membranes; assay type: cell membranes; parameters: concentration or dose not given beside the values; conditions: Membrane
Procedure, shortened: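 Sprague-Dawley rat forebrain membranes. Incubated with 2.7 nM [3H]Oxo-M in 50 mM NaPO4, 2 mM MgCl2, pH 7.4, 20 min at 37 °C. Filtered on glass fiber presoaked in 0.05% polyethylenimine. Nonspecific binding defined with 1 μM atropine. Single concentration 1 μM, triplicate, averaged over two to five trials. Read-out is percent displacement of specific binding.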

[5] = The percent inhibition of cyclic AMP(cAMP) formation in NG108-15 cells at 100 uM.; conditions: Mus musculus
A9 [6] = assay: The increase in phosphoinositide (PI) metabolism in A9L-m1 cells was measured at 100 uM; i = inactive; assay type: functional, cell-based; conditions: Mus musculus
Procedure, shortened: (§1)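 A9L fibroblasts transfected with m1 or m3 receptor, grown in DMEM with 10% newborn calf serum. Labeled overnight with [³H]myo-inositol, preincubated 5 min at 37 °C in 10 mM LiCl in DMEM-Hepes, then exposed to compound at 100 μM final for 30 min. Inositol phosphates extracted by ion exchange. Result expressed as percent of Oxo-M response; duplicate determinations.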

[7] = The percent inhibition of cyclic AMP(cAMP) formation in NG108-15 cells expressed in m40AChR was measured; i=inactive (< 2%); conditions: Mus musculus
A9 [8] = assay: The increase in phosphoinositide (PI) metabolism in A9L-m3 cells was measured at 100 uM; i = inactive; assay type: functional, cell-based; conditions: Mus musculus; procedure, shortened: as §1
[9] = target: T1, Muscarinic acetylcholine receptor (Rattus norvegicus); assay: compound was evaluated for displacement of [3H]N-methylscopolamine ([3H]NMS) binding at muscarinic acetylcholine receptor in rat cerebral cortical membranes; i = inactive (< 1%); assay type: cell membranes; conditions: Membrane
Procedure, shortened: (§2)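 Rat cerebral cortical membranes, 200-300 μg per tube, incubated with 0.5 nM [³H]NMS and test compound at a single concentration of 100 μM in phosphate-buffered saline, 60 min at 37 °C. Glass fiber filtration and scintillation counting. Nonspecific binding taken with 1 μM atropine and subtracted. Triplicates; result given as percent displacement of specific binding.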

[10] = target: T2, cyclic AMP phosphoprotein (Rattus norvegicus) (UniProt Q712U5); assay: The percent inhibition of cyclic AMP(cAMP) formation in NG108-15 cells expressed in m40AChR was measured; assay type: functional, cell-based; conditions: concentration not given here
T2 sequence (whole entry): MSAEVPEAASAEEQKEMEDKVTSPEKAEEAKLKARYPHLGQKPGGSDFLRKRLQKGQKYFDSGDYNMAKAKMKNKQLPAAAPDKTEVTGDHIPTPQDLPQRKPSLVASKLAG
Procedure, shortened: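 NG108-15 cells expressing m4 receptors; compound at 100 μM. Cyclic AMP inhibition expressed as percent of Oxo-M (100%), average of two or three trials.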

[11] = target: T1, Muscarinic acetylcholine receptor (Rattus norvegicus); assay: compound was evaluated for displacement of [3H]oxotremorine-M binding ([3H]OXO-M) at muscarinic acetylcholine receptor in rat forebrain membranes; i = inactive (< 1%); assay type: cell membranes; conditions: Membrane
Procedure, shortened: (§3)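 Forebrain membranes from Sprague-Dawley rats, prepared in 50 mM sodium phosphate pH 7.4. Incubated with 2.7 nM [³H]Oxo-M and test compound at a single concentration of 1 μM in 50 mM NaPO₄, 2 mM MgCl₂, pH 7.4, 20 min at 37 °C. Filters presoaked in polyethylenimine; nonspecific binding with 1 μM atropine. Percent displacement, mean of two to five trials.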

[12] = target: T1, Muscarinic acetylcholine receptor (Rattus norvegicus); assay: Compound was evaluated for displacement of [3H]oxotremorine-M binding ([3H]OXO-M) at muscarinic acetylcholine receptor in rat forebrain membranes; assay type: cell membranes; conditions: Membrane; procedure, shortened: as §3
[13] = target: T1, Muscarinic acetylcholine receptor (Rattus norvegicus); assay: Compound was evaluated for displacement of [3H]N-methylscopolamine ([3H]NMS) binding at muscarinic acetylcholine receptor in rat cerebral cortical membranes; assay type: cell membranes; conditions: Membrane; procedure, shortened: as §2

Sequence of Muscarinic acetylcholine receptor M3 (Mus musculus) (Q9ERZ3 whole entry): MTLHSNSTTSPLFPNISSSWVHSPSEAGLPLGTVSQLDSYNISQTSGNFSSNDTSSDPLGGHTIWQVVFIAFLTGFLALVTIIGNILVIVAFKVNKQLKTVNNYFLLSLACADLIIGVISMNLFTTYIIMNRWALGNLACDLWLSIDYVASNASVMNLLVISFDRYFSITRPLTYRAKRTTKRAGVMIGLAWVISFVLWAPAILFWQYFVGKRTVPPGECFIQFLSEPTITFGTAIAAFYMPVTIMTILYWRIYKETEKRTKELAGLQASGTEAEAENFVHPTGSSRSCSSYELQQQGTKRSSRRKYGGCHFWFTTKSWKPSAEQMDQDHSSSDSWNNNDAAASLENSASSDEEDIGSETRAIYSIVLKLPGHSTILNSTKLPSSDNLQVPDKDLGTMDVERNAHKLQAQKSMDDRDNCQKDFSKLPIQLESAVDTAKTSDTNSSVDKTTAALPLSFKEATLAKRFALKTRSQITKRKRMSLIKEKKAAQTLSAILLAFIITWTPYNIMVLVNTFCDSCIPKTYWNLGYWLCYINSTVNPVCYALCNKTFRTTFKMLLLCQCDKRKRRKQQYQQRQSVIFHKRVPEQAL

SMILES	Displacement [1] [%]	PI turnover (A9 [2])	PI turnover [3]	Displacement [4] [%]	inhibition [5] [%]	inhibition [7]	further results
CC(=O)N(C)CC#CCN1CCC(CO)CC1.O=C(O)C(=O)O	10.2	8.8	16	14.7	4.8	–	–
CC(=O)N(C)CC#CCN1CCC[C@@H]1CF.O=C(O)C(=O)O	67.2	7.2	10.4	61.5	38.6	–	–
CC(=O)N(C)CC#CCN1CCC(O)C1.O=C(O)C(=O)O (centres undefined)	21.5	17.1	7.4	39.9	22.5	–	–
CC(=O)N(C)CC#CCN1CCC(F)CC1	18.8	–	–	–	–	–	–
C[N+](C)(C)CCOC(N)=O	–	–	86.1	–	–	–	–
CC(=O)N(C)CC#CCN1CCCC1	89.4	52.5	41.6	94.7	100	–	–
CC(=O)N(C)CC#CCN1CCCC(CO)C1 (centres undefined)	45	–	2.8	22.4	–	–	PI turnover (A9 [6]): inactive
CCOC(=O)C1CCN(CC#CCN(C)C(C)=O)CC1.O=C(O)C(=O)O	47.5	3.3	8.8	32.1	–	inactive	–
CC(=O)N(C)CC#CCN1CCC1.O=C(O)C(=O)O	38	61.3	59.8	94	95.7	–	–
CC(=O)N(C)CC#CCN1CCN(CCO)CC1	9.3	–	–	22.3	–	inactive	PI turnover (A9 [8]): inactive; PI turnover (A9 [6]): inactive
CC(=O)N(C)CC#CCN1CCC(O)CC1	3.8	–	2.6	9.2	–	–	PI turnover (A9 [6]): inactive
CC(=O)N(C)CC#CCN1CCCCC1	83.4	–	5.6	68.9	–	inactive	PI turnover (A9 [6]): inactive
CC(=O)N(C)CC#CCN1CCC(C(=O)O)CC1	–	–	5.2	26.8	17.5	–	Displacement [9]: inactive; PI turnover (A9 [6]): inactive
CC(=O)N(C)CC#CCN1CCC(OS(C)(=O)=O)C1.O=C(O)C(=O)O (centres undefined)	20.2	10.4	17.2	25.2	38.5	–	–
COC[C@@H]1CCCN1CC#CCN(C)C(C)=O.O=C(O)C(=O)O	52	6.2	5.5	–	15.4	–	–
CC(=O)N(C)CC#CCN1CCC[C@H]1CO.O=C(O)C(=O)O	33.1	5.1	4.7	25	–	inactive	–
CCOC(=O)C1CCCCN1CC#CCN(C)C(C)=O.O=C(O)C(=O)O (centres undefined)	5.8	12.8	15.2	24.9	44.1	–	–
CC(=O)N(C)CC#CCN1CCC(F)C1.O=C(O)C(=O)O (centres undefined)	29	11.3	7.9	38.1	8.9	–	–
CC(=O)N(C)CC#CCN1CCC[C@H]1CF.O=C(O)C(=O)O	53.8	11.1	10.6	50.5	–	–	inhibition [10]: 62.4%
CC(=O)N(C)CC#CCN1CCN(C(C)=O)CC1.O=C(O)C(=O)O	59.2	1	3.1	–	–	inactive	Displacement [11]: inactive
CC(=O)N(C)CC#CCN1CCC(CCO)CC1.O=C(O)C(=O)O	16.3	3.3	–	11	–	inactive	–
O=C1CCCN1CC#CCN1CCCC1	–	–	35.6	–	–	–	–
CC(=O)N(C)CC#CCN1CCCC(O)C1 (centres undefined)	21.7	–	4.9	9.1	3.4	–	PI turnover (A9 [6]): inactive
CC(=O)N(C)CC#CCN1CCCCC1CO.O=C(O)C(=O)O (centres undefined)	31.2	7.3	12.5	20.4	–	inactive	–
CC(=O)N(C)CC#CCN1CCNCC1.O=C(O)C(=O)O	51.2	18.2	12	33.8	16.8	–	–
CC(=O)N(C)CC#CCN1CCC[C@@H]1CO.O=C(O)C(=O)O	56.2	2.6	4.8	39.7	–	inactive	–
CC(=O)N(C)CC#CCN1CCC(OC(=O)c2ccccc2)C1.O=C(O)C(=O)O (centres undefined)	57.4	1.4	4	39.1	–	inactive	–
CCOC(=O)C1CCCN(CC#CCN(C)C(C)=O)C1.O=C(O)C(=O)O (centres undefined)	39.8	6.6	12.9	31.2	23.6	–	–
CC(=O)OC[C@H]1CCCN1CC#CCN(C)C(C)=O	–	–	2.6	–	–	inactive	Displacement [12]: 42.1%; Displacement [13]: 61.6%; PI turnover (A9 [6]): inactive
CC(=O)N(C)CC#CCN1CCC(OS(=O)(=O)c2ccc(C)cc2)C1.O=C(O)C(=O)O (centres undefined)	51.6	23.1	23.1	64.8	83.6	–	–
